Reference: ChEMBL document CHEMBL4118021, “Studies of TAK1-centered polypharmacology with novel covalent TAK1 inhibitors” (Bioorg Med Chem, 2017)

Tests used:
Format in all cases: cell-based
[1] = target: Interleukin-1 receptor-associated kinase 1 (Homo sapiens) (UniProt P51617); test: Inhibition of IRAK1 in human SKCO1 cells at 1 uM after 4 hrs using biotin labeled AIQFLHQDSPSLIHGDIKSSNVLLDER probe by mass-spectrometric analysis relative to control
[2] = target: Glycogen synthase kinase-3 alpha (Homo sapiens) (UniProt P49840); test: Inhibition of GSK3A in human SKCO1 cells at 1 uM after 4 hrs using biotin labeled DIKPQNLLVDPDTAVLK probe by mass-spectrometric analysis relative to control
[3] = target: Microtubule-associated serine/threonine-protein kinase 3 (Homo sapiens) (UniProt O60307); test: Inhibition of MAST3 in human SKCO1 cells at 1 uM after 4 hrs using biotin labeled DLKPDNLLITSLGHIK probe by mass-spectrometric analysis relative to control
[4] = target: Serine/threonine-protein kinase 32C (Homo sapiens) (UniProt Q86UX6); test: Inhibition of YANK3 in human SKCO1 cells at 1 uM after 4 hrs using biotin labeled DVKPDNILLDER probe by mass-spectrometric analysis relative to control
Chain of Serine/threonine-protein kinase 32C (Homo sapiens) (Q86UX6 whole entry): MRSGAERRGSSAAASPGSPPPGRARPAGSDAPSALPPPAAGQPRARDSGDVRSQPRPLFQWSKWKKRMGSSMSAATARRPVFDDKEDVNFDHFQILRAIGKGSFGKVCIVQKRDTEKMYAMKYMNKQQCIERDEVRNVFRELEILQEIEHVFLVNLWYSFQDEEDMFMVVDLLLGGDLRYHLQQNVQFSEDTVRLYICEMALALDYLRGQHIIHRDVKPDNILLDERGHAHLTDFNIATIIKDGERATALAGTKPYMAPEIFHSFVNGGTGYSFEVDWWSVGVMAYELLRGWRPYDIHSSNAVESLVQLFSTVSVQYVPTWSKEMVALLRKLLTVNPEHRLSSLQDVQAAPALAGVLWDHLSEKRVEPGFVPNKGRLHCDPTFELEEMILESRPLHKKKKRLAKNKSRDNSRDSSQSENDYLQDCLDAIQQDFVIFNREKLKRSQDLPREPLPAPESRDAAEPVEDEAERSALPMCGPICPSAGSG
How it was run: (§1)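 Live SK-CO-1 cells exposed to compound at 1 μM or DMSO for 4 h (KiNativ). Lysates then labeled with lysine-reactive ATP/ADP-biotin probe, and probe-labeled kinase peptides quantified by mass spectrometry. Percent inhibition of probe-dependent recovery calculated relative to DMSO-treated cells.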

[5] = target: Serine/threonine-protein kinase VRK2 (Homo sapiens) (UniProt Q86Y07); test: Inhibition of VRK2 in human SKCO1 cells at 1 uM after 4 hrs using biotin labeled MLDVLEYIHENEYVHGDIKAANLLLYK probe by mass-spectrometric analysis relative to control; how it was run: as §1
[6] = target: Cyclin-dependent kinase 18 (Homo sapiens) (UniProt Q07002); test: Inhibition of PCTAIRE3 in human SKCO1 cells at 1 uM after 4 hrs using biotin labeled SKLTENLVALKEIR probe by mass-spectrometric analysis relative to control; how it was run: as §1
Chain of Cyclin-dependent kinase 18 (Homo sapiens) (Q07002 whole entry): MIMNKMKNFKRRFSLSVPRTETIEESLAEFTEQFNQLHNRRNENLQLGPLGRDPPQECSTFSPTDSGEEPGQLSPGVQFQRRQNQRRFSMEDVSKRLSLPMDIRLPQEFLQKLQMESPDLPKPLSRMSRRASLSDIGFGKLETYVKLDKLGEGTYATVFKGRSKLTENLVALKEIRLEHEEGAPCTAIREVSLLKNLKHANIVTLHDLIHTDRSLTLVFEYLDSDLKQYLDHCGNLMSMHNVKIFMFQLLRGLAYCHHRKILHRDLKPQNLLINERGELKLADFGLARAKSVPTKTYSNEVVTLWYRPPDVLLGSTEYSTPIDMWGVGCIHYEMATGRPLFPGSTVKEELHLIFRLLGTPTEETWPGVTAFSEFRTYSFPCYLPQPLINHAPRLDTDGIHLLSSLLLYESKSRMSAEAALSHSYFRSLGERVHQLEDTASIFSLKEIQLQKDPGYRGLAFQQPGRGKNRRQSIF

[7] = target: T1, Protein kinase C zeta type (Homo sapiens) (UniProt Q05513); test: Inhibition of PKCz in human SKCO1 cells at 1 uM after 4 hrs using biotin labeled DLKLDNVLLDADGHIK probe by mass-spectrometric analysis relative to control; how it was run: as §1
T1 sequence (whole entry): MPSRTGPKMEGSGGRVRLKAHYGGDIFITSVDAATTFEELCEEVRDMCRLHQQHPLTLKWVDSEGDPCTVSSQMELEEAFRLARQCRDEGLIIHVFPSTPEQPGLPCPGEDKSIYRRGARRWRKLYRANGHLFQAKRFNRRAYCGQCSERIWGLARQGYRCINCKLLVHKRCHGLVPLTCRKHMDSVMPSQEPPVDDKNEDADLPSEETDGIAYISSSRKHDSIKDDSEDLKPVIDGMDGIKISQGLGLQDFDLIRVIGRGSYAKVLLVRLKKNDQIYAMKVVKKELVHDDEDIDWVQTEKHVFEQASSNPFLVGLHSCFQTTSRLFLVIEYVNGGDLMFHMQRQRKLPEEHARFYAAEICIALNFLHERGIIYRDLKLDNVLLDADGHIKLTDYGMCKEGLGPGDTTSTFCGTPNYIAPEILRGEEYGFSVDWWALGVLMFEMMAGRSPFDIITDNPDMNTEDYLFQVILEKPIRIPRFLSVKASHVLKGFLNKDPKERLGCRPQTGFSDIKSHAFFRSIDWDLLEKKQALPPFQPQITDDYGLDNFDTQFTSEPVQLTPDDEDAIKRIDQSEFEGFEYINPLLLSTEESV

[8] = target: T2, Serine/threonine-protein kinase 4 (Homo sapiens) (UniProt Q13043); test: Inhibition of MST1 in human SKCO1 cells at 1 uM after 4 hrs using biotin labeled ETGQIVAIKQVPVESDLQEIIK probe by mass-spectrometric analysis relative to control; how it was run: as §1
T2 sequence (whole entry): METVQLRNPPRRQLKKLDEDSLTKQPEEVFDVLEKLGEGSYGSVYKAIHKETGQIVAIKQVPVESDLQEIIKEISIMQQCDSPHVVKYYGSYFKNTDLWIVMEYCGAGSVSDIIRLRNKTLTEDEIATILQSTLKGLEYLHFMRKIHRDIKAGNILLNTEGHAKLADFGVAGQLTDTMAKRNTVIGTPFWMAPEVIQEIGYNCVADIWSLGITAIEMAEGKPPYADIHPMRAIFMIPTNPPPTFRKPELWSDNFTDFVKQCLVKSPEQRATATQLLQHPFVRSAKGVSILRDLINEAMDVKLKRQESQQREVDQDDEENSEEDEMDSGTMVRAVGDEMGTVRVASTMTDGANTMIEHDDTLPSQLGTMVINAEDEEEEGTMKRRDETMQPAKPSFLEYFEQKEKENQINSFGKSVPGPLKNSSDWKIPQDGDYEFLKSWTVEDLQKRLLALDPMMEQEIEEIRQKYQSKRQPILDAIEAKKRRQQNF

[9] = target: T3, Serine/threonine-protein kinase Chk1 (Homo sapiens) (UniProt O14757); test: Inhibition of CHK1 in human SKCO1 cells at 1 uM after 4 hrs using biotin labeled DIKPENLLLDER probe by mass-spectrometric analysis relative to control
T3 sequence (whole entry): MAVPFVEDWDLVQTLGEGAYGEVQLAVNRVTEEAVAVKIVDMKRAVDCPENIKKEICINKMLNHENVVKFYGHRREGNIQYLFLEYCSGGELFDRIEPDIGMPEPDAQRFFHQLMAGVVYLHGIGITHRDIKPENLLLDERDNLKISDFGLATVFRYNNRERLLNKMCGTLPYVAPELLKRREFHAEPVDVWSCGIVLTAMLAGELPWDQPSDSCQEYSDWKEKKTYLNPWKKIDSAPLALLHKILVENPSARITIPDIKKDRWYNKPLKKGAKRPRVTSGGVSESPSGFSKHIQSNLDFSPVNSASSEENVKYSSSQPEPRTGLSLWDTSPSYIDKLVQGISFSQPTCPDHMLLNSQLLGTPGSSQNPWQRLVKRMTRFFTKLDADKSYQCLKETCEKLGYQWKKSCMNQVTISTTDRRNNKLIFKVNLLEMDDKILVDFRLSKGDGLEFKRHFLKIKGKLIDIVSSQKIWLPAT

[10] = target: DNA-dependent protein kinase catalytic subunit (Homo sapiens) (UniProt P78527); test: Inhibition of DNAPK in human SKCO1 cells at 1 uM after 4 hrs using biotin labeled EHPFLVKGGEDLR probe by mass-spectrometric analysis relative to control
Chain of DNA-dependent protein kinase catalytic subunit (Homo sapiens) (P78527 whole entry): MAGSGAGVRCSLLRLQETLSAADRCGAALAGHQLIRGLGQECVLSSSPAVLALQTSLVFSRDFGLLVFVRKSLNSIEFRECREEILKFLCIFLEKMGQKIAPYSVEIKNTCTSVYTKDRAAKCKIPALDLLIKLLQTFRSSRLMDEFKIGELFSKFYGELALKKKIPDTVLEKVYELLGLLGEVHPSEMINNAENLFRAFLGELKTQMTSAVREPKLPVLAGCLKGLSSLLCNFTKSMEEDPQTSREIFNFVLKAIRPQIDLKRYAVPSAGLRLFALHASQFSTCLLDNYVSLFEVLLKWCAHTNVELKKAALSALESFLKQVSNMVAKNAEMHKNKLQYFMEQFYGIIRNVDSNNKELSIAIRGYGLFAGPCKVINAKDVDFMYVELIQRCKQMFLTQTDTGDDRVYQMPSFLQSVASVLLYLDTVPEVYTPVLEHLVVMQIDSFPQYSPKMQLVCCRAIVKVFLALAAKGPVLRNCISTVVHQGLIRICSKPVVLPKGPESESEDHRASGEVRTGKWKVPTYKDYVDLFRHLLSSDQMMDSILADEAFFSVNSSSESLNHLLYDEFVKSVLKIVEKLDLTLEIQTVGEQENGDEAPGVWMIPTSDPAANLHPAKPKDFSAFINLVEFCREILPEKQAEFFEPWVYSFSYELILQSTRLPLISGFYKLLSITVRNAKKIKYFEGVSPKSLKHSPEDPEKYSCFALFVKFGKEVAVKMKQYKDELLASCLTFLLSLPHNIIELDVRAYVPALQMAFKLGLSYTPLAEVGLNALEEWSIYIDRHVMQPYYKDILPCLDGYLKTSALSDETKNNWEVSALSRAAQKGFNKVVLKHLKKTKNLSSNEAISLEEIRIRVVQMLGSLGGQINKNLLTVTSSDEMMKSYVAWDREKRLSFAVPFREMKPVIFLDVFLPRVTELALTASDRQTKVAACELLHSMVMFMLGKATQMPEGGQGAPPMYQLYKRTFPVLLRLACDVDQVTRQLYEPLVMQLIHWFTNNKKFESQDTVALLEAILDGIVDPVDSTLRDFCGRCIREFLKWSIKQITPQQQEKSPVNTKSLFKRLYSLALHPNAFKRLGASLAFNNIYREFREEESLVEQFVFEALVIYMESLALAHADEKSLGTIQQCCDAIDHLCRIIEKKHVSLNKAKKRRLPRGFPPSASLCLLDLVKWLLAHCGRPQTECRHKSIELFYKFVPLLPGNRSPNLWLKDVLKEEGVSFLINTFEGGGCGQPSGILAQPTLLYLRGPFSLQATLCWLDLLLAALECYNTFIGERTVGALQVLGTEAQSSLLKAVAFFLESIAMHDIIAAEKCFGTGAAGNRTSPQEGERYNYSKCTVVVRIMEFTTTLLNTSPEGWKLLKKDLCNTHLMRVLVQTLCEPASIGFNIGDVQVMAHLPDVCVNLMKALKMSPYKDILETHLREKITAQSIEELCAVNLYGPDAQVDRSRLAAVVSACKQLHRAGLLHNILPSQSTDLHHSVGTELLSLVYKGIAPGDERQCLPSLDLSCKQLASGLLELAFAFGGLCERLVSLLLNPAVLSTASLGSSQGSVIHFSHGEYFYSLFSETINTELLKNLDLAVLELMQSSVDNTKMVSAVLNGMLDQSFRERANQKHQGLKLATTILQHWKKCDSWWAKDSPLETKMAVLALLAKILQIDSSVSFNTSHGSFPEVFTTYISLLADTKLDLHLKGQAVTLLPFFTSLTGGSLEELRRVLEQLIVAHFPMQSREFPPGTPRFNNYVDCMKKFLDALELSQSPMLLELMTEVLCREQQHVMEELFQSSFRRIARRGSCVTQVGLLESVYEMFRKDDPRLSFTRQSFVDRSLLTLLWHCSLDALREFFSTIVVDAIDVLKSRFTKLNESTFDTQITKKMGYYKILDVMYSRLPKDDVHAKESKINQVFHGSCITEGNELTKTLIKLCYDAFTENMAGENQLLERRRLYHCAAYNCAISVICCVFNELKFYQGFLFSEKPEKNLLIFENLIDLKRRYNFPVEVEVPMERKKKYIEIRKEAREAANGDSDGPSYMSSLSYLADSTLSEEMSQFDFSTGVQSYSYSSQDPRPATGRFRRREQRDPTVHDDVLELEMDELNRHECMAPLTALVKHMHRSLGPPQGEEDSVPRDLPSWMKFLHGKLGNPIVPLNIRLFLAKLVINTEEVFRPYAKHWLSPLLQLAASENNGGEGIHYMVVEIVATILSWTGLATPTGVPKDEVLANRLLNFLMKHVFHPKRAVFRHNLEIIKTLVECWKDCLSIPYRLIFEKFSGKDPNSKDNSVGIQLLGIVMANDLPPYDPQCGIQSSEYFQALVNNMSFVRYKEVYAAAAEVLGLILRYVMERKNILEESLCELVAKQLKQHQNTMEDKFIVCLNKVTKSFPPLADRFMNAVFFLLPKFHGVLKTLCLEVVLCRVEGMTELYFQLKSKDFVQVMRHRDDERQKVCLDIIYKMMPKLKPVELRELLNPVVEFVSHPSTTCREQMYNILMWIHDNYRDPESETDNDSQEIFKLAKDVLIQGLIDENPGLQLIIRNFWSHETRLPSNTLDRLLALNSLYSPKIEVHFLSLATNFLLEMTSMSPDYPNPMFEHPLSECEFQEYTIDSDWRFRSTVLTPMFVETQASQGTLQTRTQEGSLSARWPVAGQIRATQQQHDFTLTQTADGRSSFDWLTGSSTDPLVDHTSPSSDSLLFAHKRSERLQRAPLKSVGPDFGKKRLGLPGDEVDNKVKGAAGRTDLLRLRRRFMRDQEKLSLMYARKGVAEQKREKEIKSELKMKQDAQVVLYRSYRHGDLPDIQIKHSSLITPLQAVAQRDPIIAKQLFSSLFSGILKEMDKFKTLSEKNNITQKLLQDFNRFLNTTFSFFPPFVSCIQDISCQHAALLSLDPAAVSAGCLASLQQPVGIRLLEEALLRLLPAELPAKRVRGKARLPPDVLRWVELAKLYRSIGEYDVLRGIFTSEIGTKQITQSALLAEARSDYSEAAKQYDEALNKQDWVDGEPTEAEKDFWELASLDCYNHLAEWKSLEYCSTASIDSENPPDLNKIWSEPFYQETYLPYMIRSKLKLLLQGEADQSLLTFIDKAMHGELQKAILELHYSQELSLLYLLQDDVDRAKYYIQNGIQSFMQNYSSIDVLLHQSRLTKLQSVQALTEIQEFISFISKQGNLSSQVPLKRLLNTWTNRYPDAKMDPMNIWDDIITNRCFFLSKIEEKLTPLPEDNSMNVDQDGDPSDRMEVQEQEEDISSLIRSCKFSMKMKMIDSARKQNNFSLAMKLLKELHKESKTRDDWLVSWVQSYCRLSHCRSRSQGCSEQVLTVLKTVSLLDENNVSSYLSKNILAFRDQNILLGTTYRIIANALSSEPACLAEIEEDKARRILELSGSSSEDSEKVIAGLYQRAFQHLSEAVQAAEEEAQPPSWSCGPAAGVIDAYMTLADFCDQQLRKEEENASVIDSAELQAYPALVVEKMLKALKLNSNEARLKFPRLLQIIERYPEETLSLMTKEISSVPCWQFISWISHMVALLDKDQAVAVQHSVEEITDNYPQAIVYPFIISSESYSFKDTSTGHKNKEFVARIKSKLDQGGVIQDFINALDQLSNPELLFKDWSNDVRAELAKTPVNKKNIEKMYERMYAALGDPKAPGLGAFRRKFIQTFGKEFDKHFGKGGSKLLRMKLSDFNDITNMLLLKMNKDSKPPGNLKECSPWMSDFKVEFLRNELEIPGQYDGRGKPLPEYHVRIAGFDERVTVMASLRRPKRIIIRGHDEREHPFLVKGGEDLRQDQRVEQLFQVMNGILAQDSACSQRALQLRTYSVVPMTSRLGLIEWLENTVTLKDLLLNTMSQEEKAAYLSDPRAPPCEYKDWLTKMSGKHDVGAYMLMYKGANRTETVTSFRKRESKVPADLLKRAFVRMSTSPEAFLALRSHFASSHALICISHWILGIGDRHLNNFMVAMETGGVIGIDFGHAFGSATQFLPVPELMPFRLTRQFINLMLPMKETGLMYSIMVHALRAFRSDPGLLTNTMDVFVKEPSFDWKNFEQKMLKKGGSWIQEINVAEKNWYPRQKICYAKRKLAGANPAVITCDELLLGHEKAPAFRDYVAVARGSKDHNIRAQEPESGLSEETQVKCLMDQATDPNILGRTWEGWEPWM

Structure (SMILES)	inhibition [1]	inhibition [2]	inhibition [3]	inhibition [4]	inhibition [5]	inhibition [6]	inhibition [7]	inhibition [8]	inhibition [9]	inhibition [10]
C=CC(=O)Nc1ccccc1Oc1nc(Nc2cnn(CCOC)c2)ncc1Cl	-4.5%	15.2%	30.6%	9.3%	3.6%	21.9%	30%	-0.9%	48.8%	16.2%
C=CC(=O)Nc1ccccc1Nc1nc(Nc2ccc(N3CCN(C)CC3)cc2)ncc1Cl	38.2%	-2.8%	13.2%	-0.3%	10.3%	3.7%	14.5%	-6.4%	53.8%	0.5%
COc1cc(O)c2c(c1)/C=C/C[C@H](O)[C@H](O)C(=O)/C=C\C[C@H](C)OC2=O	-6%	4.3%	39.2%	-1.6%	20.4%	21.2%	42.1%	-4.7%	40.2%	21.7%
